“Also recorded” adds a separate entry of the source. Where no end group is shown, it is not given here.

The text below walks through data of PMC10126818 (RSC Advances, 2023).

This data set deals with A549 cells. The experiment in a line: Cytotoxicity assay. It is filed as cell-based, human. Put shortly: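 A549 cells (ATCC) seeded in 96-well plates at 5 × 10^3 cells per mL, grown 24 h. Medium replaced with matched concentrations (up to 160 μg mL−1) of free drug or peptide-nanocage-encapsulated drug (pH 8.09). Nanocages were made by emulsifying drug in chloroform into 1 mM peptide/PBS pH 7.4. After 24 h, CCK-8 added for 3 h; OD 450 nm read. Viability = (ODtest − ODblank)/(ODcontrol − ODblank) × 100%.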

As for `CC(=O)O[C@H]1C(=O)[C@@]2(C)[C@H]([C@H](OC(=O)c3ccccc3)[C@]3(O)C[C@H](OC(=O)[C@H](O)[C@@H](NC(=O)c4ccccc4)c4ccccc4)C(C)=C1C3(C)C)[C@]1(OC(C)=O)CO[C@@H]1C[C@@H]2O` [PTX, Paclitaxel, reference compound], the cell survival rate result (160 μg mL^−1, 24 h culture, CCK-8, OD 450 nm) is “approximately 60%”.
Consider “GNNQQNYPKKPGNNQQNY [GSLP, GNNQQNY-PKKP-GNNQQNY]”, for which the “cytotoxicity (in words)” value (24 h culture, CCK-8) was “not concentration-dependent toxic; also recorded: do not exhibit cytotoxicity”.
